Data published in ChEMBL document CHEMBL3526090, “Pharmacokinetic mechanism involved in the prolonged high retention of laninamivir in mouse respiratory tissues after intranasal administration of its prodrug laninamivir octanoate” (Drug Metab Dispos, 2013).

Assays:
Blood = test: Drug uptake in BALB/cAnNCrlCrlj mouse pulmonary arterial blood at 0.5 umol/kg administered intranasally measured at 24 hrs by microautoradiographic analysis; assay type: ADME, tissue-based, BALB/cAnNCrlCr; conditions: in vivo, inhaled_or_intranasal
[1] = Drug uptake in bronchi of BALB/cAnNCrlCrlj mouse at 0.5 umol/kg administered intranasally measured at 0.25 hrs by microautoradiographic analysis; assay type: ADME, BALB/cAnNCrlCr, Bronchus; conditions: in vivo, inhaled_or_intranasal
[2] = Drug uptake in BALB/cAnNCrlCrlj mouse terminal bronchiole at 0.5 umol/kg administered intranasally measured at 24 hrs by microautoradiographic analysis; assay type: ADME, tissue-based, BALB/cAnNCrlCr; conditions: in vivo, inhaled_or_intranasal
[3] = Drug uptake in BALB/cAnNCrlCrlj mouse bronchial gland at 0.5 umol/kg administered intranasally measured at 24 hrs by microautoradiographic analysis; assay type: ADME, BALB/cAnNCrlCr; conditions: in vivo, inhaled_or_intranasal
[4] = Drug uptake in BALB/cAnNCrlCrlj mouse ciliated columnar epithelial cells at 0.5 umol/kg administered intranasally measured at 24 hrs by microautoradiographic analysis; assay type: ADME, cell-based, BALB/cAnNCrlCr, Epithelial cell; conditions: in vivo, inhaled_or_intranasal
[5] = Drug uptake in BALB/cAnNCrlCrlj mouse alveolar bronchiole at 0.5 umol/kg administered intranasally measured at 24 hrs by microautoradiographic analysis; assay type: ADME, BALB/cAnNCrlCr; conditions: in vivo, inhaled_or_intranasal
Lung [6] = test: Drug uptake in lung of BALB/cAnNCrlCrlj mouse at 0.5 umol/kg administered intranasally measured at 0.25 hrs by microautoradiographic analysis; assay type: ADME, tissue-based, BALB/cAnNCrlCr; conditions: in vivo, inhaled_or_intranasal
[7] = Drug uptake in BALB/cAnNCrlCrlj mouse Goblet cells at 0.5 umol/kg administered intranasally measured at 24 hrs by microautoradiographic analysis; assay type: ADME, BALB/cAnNCrlCr; conditions: in vivo, inhaled_or_intranasal
[8] = Drug uptake in BALB/cAnNCrlCrlj mouse cuboidal epithelial cells at 0.5 umol/kg administered intranasally measured at 24 hrs by microautoradiographic analysis; assay type: ADME, cell-based, BALB/cAnNCrlCr, Epithelial cell; conditions: in vivo, inhaled_or_intranasal
[9] = Drug uptake in BALB/cAnNCrlCrlj mouse pulmonary alveoli at 0.5 umol/kg administered intranasally measured at 24 hrs by microautoradiographic analysis; assay type: ADME, BALB/cAnNCrlCr; conditions: in vivo, inhaled_or_intranasal
[10] = Drug uptake in BALB/cAnNCrlCrlj mouse epithelial lining fluid treated with laninamivir octanoate at 0.5 umol/kg administered intranasally measured at 4 hrs by LC-MS/MS analysis; assay type: ADME; conditions: inhaled or intranasal, read-out: Drug uptake
Method in brief: (§1)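 Female BALB/c mice were dosed intranasally at 0.5 μmol/kg (2.5 ml/kg), N=3–4 per time point. At each sampling time, blood was taken by cardiac puncture, BAL was done with 3 × 1 ml PBS, and lungs were homogenized in 50% acetonitrile. LO and laninamivir were quantified by LC-MS/MS, calibrated over 1–100 ng/ml and 0.5–100 ng/ml respectively. ELF concentration was calculated as CBAL × (urea in plasma / urea in BAL).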

[11] = Drug uptake in BALB/cAnNCrlCrlj mouse epithelial lining fluid at 0.5 umol/kg administered intranasally measured at 4 hrs by LC-MS/MS analysis; assay type: ADME, tissue-based; conditions: inhaled or intranasal, read-out: Drug uptake; method in brief: as §1
[12] = Cmax in BALB/cAnNCrlCrlj mouse plasma treated with laninamivir octanoate at 0.5 umol/kg administered intranasally; assay type: ADME, cell-free; set-up: dose 0.5 umol/kg, route nasal; conditions: inhaled or intranasal
Method in brief: (§2)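 Female BALB/c mice (7 weeks old) received a single intranasal dose of 0.5 μmol/kg at 2.5 ml/kg, with N=3–4 per time point up to 24 h. Plasma, BAL fluid (3 × 1 ml PBS pH 7.4) and lung homogenate were taken, and AEBSF was added to a final 5 mM. LO and laninamivir were measured by LC-MS/MS. ELF levels were corrected using the urea ratio between plasma and BAL. Non-compartmental analysis on mean concentrations gave Cmax/Tmax by observation, t1/2 from ≥3 terminal log points, and AUClast by the trapezoidal method.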

Lung [13] = test: Cmax in BALB/cAnNCrlCrlj mouse lung treated with laninamivir octanoate at 0.5 umol/kg administered intranasally; assay type: ADME; set-up: dose 0.5 umol/kg, route nasal; conditions: in vivo, inhaled_or_intranasal; method in brief: as §2
[14] = Cmax in BALB/cAnNCrlCrlj mouse plasma at 0.5 umol/kg administered intranasally; assay type: ADME, cell-free; set-up: dose 0.5 umol/kg, route nasal; conditions: inhaled or intranasal; method in brief: as §2
[15] = Elimination half life in human treated with laninamivir octanoate administered intranasally; assay type: ADME, organism-based; conditions: in vivo, inhaled or intranasal, read-out: beta t1/2 (converted)
[16] = Tmax in BALB/cAnNCrlCrlj mouse plasma at 0.5 umol/kg administered intranasally; assay type: ADME, cell-free; conditions: inhaled or intranasal; method in brief: as §2
[17] = Lipophilicity, log D of the compound at pH 7.4; assay type: physicochemical; conditions: buffer
Lung [18] = test: AUClast in BALB/cAnNCrlCrlj mouse lung treated with laninamivir octanoate at 0.5 umol/kg administered intranasally; assay type: ADME; conditions: in vivo, inhaled_or_intranasal; method in brief: as §2
[19] = Cmax in BALB/cAnNCrlCrlj mouse epithelial lining fluid at 0.5 umol/kg administered intranasally; assay type: ADME, tissue-based; set-up: dose 0.5 umol/kg, route nasal; conditions: inhaled or intranasal; method in brief: as §2
[20] = Tmax in BALB/cAnNCrlCrlj mouse lung treated with laninamivir octanoate at 0.5 umol/kg administered intranasally; assay type: ADME; conditions: inhaled or intranasal; method in brief: as §2
Lung [21] = test: Drug concentration in BALB/cAnNCrlCrlj mouse lung treated with laninamivir octanoate at 0.5 umol/kg administered intranasally measured at 24 hrs; conditions: in vivo, inhaled_or_intranasal
Lung [22] = test: AUClast in BALB/cAnNCrlCrlj mouse lung at 0.5 umol/kg administered intranasally; assay type: ADME; conditions: in vivo, inhaled_or_intranasal; method in brief: as §2
[23] = Elimination half life in BALB/cAnNCrlCrlj mouse lung treated with laninamivir octanoate at 0.5 umol/kg administered intranasally; assay type: ADME, tissue-based; conditions: inhaled or intranasal, read-out: beta t1/2 (converted); method in brief: as §2
Lung [24] = test: Cmax in BALB/cAnNCrlCrlj mouse lung at 0.5 umol/kg administered intranasally; assay type: ADME; set-up: dose 0.5 umol/kg, route nasal; conditions: in vivo, inhaled_or_intranasal; method in brief: as §2
[25] = Drug uptake in BALB/cAnNCrlCrlj mouse epithelial lining fluid treated with laninamivir octanoate at 0.5 umol/kg administered intranasally measured at 24 hrs by LC-MS/MS analysis; assay type: ADME, tissue-based; conditions: inhaled or intranasal, read-out: Drug uptake; method in brief: as §1
[26] = Drug level in primary cultured BALB/c mouse airway epithelial cells treated with laninamivir octanoate at 50 uM measured up 60 to 90 mins by LC-MS/MS analysis; assay type: ADME, cell-based; conditions: epithelial cell
Method in brief: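 Primary airway epithelial cells from BALB/c mice were obtained by collagenase digestion and negative immunomagnetic selection, then grown to confluence on collagen I. Cells were pre-incubated 30 min in serum-free F-12K. For the time course they were exposed to 50 μM LO for up to 120 min; for concentration dependence, to 10–1000 μM LO for 60 min, at 37°C. After ice-cold PBS washes and Triton lysis, intracellular LO and laninamivir were measured by LC-MS/MS and normalized to Lowry protein, in triplicate.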

[27] = Tmax in BALB/cAnNCrlCrlj mouse epithelial lining fluid at 0.5 umol/kg administered intranasally; assay type: ADME, tissue-based; conditions: inhaled or intranasal; method in brief: as §2
[28] = AUClast in BALB/cAnNCrlCrlj mouse epithelial lining fluid at 0.5 umol/kg administered intranasally; assay type: ADME, tissue-based; set-up: dose 0.5 umol/kg, route nasal, time 0 - last; conditions: inhaled or intranasal; method in brief: as §2
[29] = Elimination half life in BALB/cAnNCrlCrlj mouse plasma treated with laninamivir octanoate at 0.5 umol/kg administered intranasally; assay type: ADME, cell-free; conditions: inhaled or intranasal, read-out: beta t1/2 (converted); method in brief: as §2
Plasma = test: Drug uptake in BALB/cAnNCrlCrlj mouse plasma at 0.5 umol/kg administered intranasally measured after 8 hrs by LC-MS/MS analysis; assay type: ADME, cell-free; conditions: inhaled_or_intranasal; method in brief: as §1
[30] = Tmax in BALB/cAnNCrlCrlj mouse plasma treated with laninamivir octanoate at 0.5 umol/kg administered intranasally; assay type: ADME, cell-free; conditions: inhaled or intranasal; method in brief: as §2
[31] = Cmax in BALB/cAnNCrlCrlj mouse epithelial lining fluid treated with laninamivir octanoate at 0.5 umol/kg administered intranasally; assay type: ADME; set-up: dose 0.5 umol/kg, route nasal; conditions: inhaled or intranasal; method in brief: as §2
[32] = Drug level in primary cultured BALB/c mouse airway epithelial cells treated with laninamivir octanoate at 50 uM measured at 24 hrs by LC-MS/MS analysis; assay type: ADME, cell-based; conditions: epithelial cell
Method in brief: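 Confluent primary BALB/c airway epithelial cells were loaded with 50 μM LO for 60 min and then washed. They were then incubated in drug-free medium at 37°C for up to 24 h, with the medium fully replaced at each sampling point. Cells were washed with ice-cold PBS and lysed. LO and laninamivir in medium and cells were measured by LC-MS/MS and normalized to Lowry protein, in triplicate. Release and hydrolysis rate constants were obtained by first-order compartmental modelling.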

[33] = AUClast in BALB/cAnNCrlCrlj mouse plasma treated with laninamivir octanoate at 0.5 umol/kg administered intranasally; assay type: ADME, cell-free; set-up: dose 0.5 umol/kg, time 0 - last, route nasal; conditions: inhaled or intranasal; method in brief: as §2
[34] = Elimination half life in BALB/cAnNCrlCrlj mouse epithelial lining fluid treated with laninamivir octanoate at 0.5 umol/kg administered intranasally; assay type: ADME; conditions: inhaled or intranasal, read-out: beta t1/2 (converted); method in brief: as §2
[35] = Elimination half life in BALB/cAnNCrlCrlj mouse lung at 0.5 umol/kg administered intranasally; assay type: ADME, tissue-based; conditions: BALB/cAnNCrlCrlj, lung, inhaled or intranasal, 0.5 umol/kg, read-out: beta t1/2 (converted); method in brief: as §2
[36] = Tmax in BALB/cAnNCrlCrlj mouse epithelial lining fluid treated with laninamivir octanoate at 0.5 umol/kg administered intranasally; assay type: ADME, tissue-based; conditions: inhaled or intranasal; method in brief: as §2
[37] = AUClast in BALB/cAnNCrlCrlj mouse epithelial lining fluid treated with laninamivir octanoate at 0.5 umol/kg administered intranasally; assay type: ADME, tissue-based; set-up: dose 0.5 umol/kg, time 0 - last, route nasal; conditions: inhaled or intranasal; method in brief: as §2
[38] = Tmax in BALB/cAnNCrlCrlj mouse lung at 0.5 umol/kg administered intranasally; assay type: ADME; conditions: inhaled or intranasal; method in brief: as §2
[39] = Elimination half life in BALB/cAnNCrlCrlj mouse epithelial lining fluid at 0.5 umol/kg administered intranasally; assay type: ADME, tissue-based; conditions: BALB/cAnNCrlCrlj, epithelial lining fluid, inhaled or intranasal, 0.5 umol/kg, read-out: beta t1/2 (converted); method in brief: as §2
[40] = AUClast in BALB/cAnNCrlCrlj mouse plasma at 0.5 umol/kg administered intranasally; assay type: ADME, cell-free; set-up: dose 0.5 umol/kg, time 0 - last, route nasal; conditions: inhaled or intranasal; method in brief: as §2
Lung [41] = test: Drug uptake in BALB/cAnNCrlCrlj mouse lung at 0.5 umol/kg administered intranasally measured at 24 hrs by LC-MS/MS analysis; assay type: ADME, tissue-based; conditions: in vivo, inhaled_or_intranasal; method in brief: as §1
[42] = Tmax in human treated with laninamivir octanoate at 40 mg administered intranasally; assay type: ADME, organism-based; conditions: in vivo, inhaled or intranasal

## CCCCCCCC(=O)OC[C@@H](O)[C@@H](OC)[C@@H]1OC(C(=O)O)=C[C@H](N[14C](=N)N)[C@H]1NC(C)=O
Blood
  Drug uptake: Active
[1]
  Drug uptake: Active
[2]
  Drug uptake: Active
[3]
  Drug uptake: Active
[4]
  Drug uptake: Active
[5]
  Drug uptake: Active
Lung [6]
  Drug uptake: Active
[7]
  Drug uptake: Active
[8]
  Drug uptake: Active
[9]
  Drug uptake: Active

## CO[C@@H]([C@@H]1OC(C(=O)O)=C[C@H](NC(=N)N)[C@H]1NC(C)=O)[C@H](O)CO [LANINAMIVIR]
[10]
  concentration at 4 h: 1150 nM
[11]
  concentration at 4 h: 51.3 nM
[12]
  Cmax: 181 nM
Lung [13]
  Cmax: 4350 pmol/g
[14]
  Cmax: 478 nM
[15]
  half-life: 3 days
[16]
  Tmax: 30 min
[17]
  logD: -2.18
Lung [18]
  AUClast: 75800 pmol·h/g
[19]
  Cmax: 19.9 µM
[20]
  Tmax: 6 h
Lung [21]
  concentration at 24 h: 2680 pmol/g
Lung [22]
  AUClast: 9890 pmol·h/g
[23]
  half-life: 1850 min
Lung [24]
  Cmax: 1020 pmol/g
[25]
  concentration at 24 h: 842 nM
[26]
  Drug metabolism: metabolite_detected
[27]
  Tmax: 1.98 min
[28]
  AUC(0-t): 19.6 µM·h
[29]
  half-life: 786 min
Plasma
  Drug uptake: Not Active
[30]
  Tmax: 1 h
[31]
  Cmax: 1520 nM
[32]
  Drug metabolism: metabolite_detected
[33]
  AUC(0-t): 0.445 µM·h
[34]
  half-life: 1510 min
[35]
  half-life: 1500 min
[36]
  Tmax: 1 h
[37]
  AUC(0-t): 26.5 µM·h
[38]
  Tmax: 15 min
[39]
  half-life: 1520 min
[40]
  AUC(0-t): 0.782 µM·h
Lung [41]
  Drug uptake: 282 pmol/g
[42]
  Tmax: 4 h
